This passage reports MIC and Activity results from ChEMBL document CHEMBL3425414, “Synthesis of a New Peptide-Coumarin Conjugate: A Potential Agent against Cryptococcosis” (ACS Med Chem Lett, 2015).

In series [1] the test system is Cryptococcus gattii species complex. As to the kind of experiment: Antifungal activity against Cryptococcus gattii 29/10893 after 72 hrs by microdilution method. The class given is functional, Cryptococcus bacillisporus. The conditions noted are these: 29/10893, 72 h. Put shortly:
(§1)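 Broth microdilution susceptibility per CLSI M27-A3; MIC reported in […]. Panel includes C. gattii strains (one fluconazole-resistant, L27/01F) and C. neoformans ATCC strains; fluconazole run as reference drug.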

Series [2] has the same test system. Nature of the series: Antifungal activity against Cryptococcus gattii 23/10993 after 72 hrs by microdilution method. As to conditions: 23/10993, 72 h. The class given is functional, Cryptococcus bacillisporus. Put shortly: as §1
The test system is the same in series [3]. Nature of the series: Antifungal activity against Cryptococcus gattii 1913ER after 72 hrs by microdilution method. The class given is functional, Cryptococcus bacillisporus. Put shortly: as §1
The test system is the same in series [4]. As to the kind of experiment: Antifungal activity against Cryptococcus gattii L27/01 after 72 hrs by microdilution method. The format is functional, Cryptococcus bacillisporus. The conditions noted are these: L27/01, 72 h. A digest of the protocol: as §1
The subject of series [5] is Cryptococcus neoformans. As to the kind of experiment: Antifungal activity against Cryptococcus neoformans ATCC 96806 after 72 hrs by microdilution method. The class given is functional. The conditions noted are these: ATCC 96806, 72 h. Put shortly:
as §1

Series [6] relates to Cryptococcus neoformans. Nature of the series: Antifungal activity against Cryptococcus neoformans ATCC 24067 after 72 hrs by microdilution method. The format is functional. As to conditions: ATCC 24067, 72 h. Put shortly:
as §1

The subject of series [7] is Cryptococcus gattii species complex. As to the kind of experiment: Antifungal activity against Cryptococcus gattii 196L/03 after 72 hrs by microdilution method. The class given is functional, Cryptococcus bacillisporus. As to conditions: 196L/03, 72 h. A digest of the protocol:
as §1

Series [8] shares this test system. As to the kind of experiment: Antifungal activity against Cryptococcus gattii L24/01 after 72 hrs by microdilution method. The format is functional, Cryptococcus bacillisporus. The conditions noted are these: L24/01, 72 h. Put shortly:
as §1

The test system is the same in series [9]. Nature of the series: Antifungal activity against Cryptococcus gattii LMM 818 after 72 hrs by microdilution method. As to conditions: LMM 818, 72 h. The format is functional, Cryptococcus bacillisporus. A digest of the protocol: as §1
Series [10] shares this test system. As to the kind of experiment: Antifungal activity against Cryptococcus gattii 547/OTT after 72 hrs by microdilution method. The format is functional, Cryptococcus bacillisporus. Put shortly:
as §1

Series [11] concerns Cryptococcus neoformans. Nature of the series: Antifungal activity against Cryptococcus neoformans ATCC 62066 after 72 hrs by microdilution method. The format is functional. The conditions noted are these: ATCC 62066, 72 h. Put shortly: as §1
Series [12] relates to Cryptococcus gattii species complex. As to the kind of experiment: Antifungal activity against fluconazole-resistant Cryptococcus gattii L27/01F after 72 hrs by microdilution method. The class given is functional, Cryptococcus bacillisporus. A digest of the protocol:
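Broth microdilution susceptibility test following the CLSI M27-A3 standard; the MIC is reported in […]. Fluconazole is run in parallel as the reference drug across the C. gattii and C. neoformans strain panel.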

The test system is the same in series [13]. Nature of the series: Antifungal activity against Cryptococcus gattii L28/02 after 72 hrs by microdilution method. The format is functional, Cryptococcus bacillisporus. The conditions noted are these: L28/02, 72 h. A digest of the protocol: as §1
Series [14] concerns Cryptococcus bacillisporus. As to the kind of experiment: Antifungal activity against Cryptococcus gattii ATCC 32608 after 72 hrs by microdilution method. The class given is functional. As to conditions: ATCC 32608, 72 h. Put shortly: as §1
The test system of a further series is Cryptococcus gattii. Nature of the series: Antifungal activity against Cryptococcus gattii ATCC 24065 after 72 hrs by microdilution method. The conditions noted are these: ATCC 24065, 72 h.
The test system of series [15] is Cryptococcus gattii species complex. As to the kind of experiment: Antifungal activity against Cryptococcus gattii L135/03 after 72 hrs by microdilution method. The format is functional, Cryptococcus bacillisporus. As to conditions: L135/03, 72 h. Put shortly: as §1
Series [16] concerns Cryptococcus neoformans. Nature of the series: Antifungal activity against Cryptococcus neoformans ATCC 28957 after 72 hrs by microdilution method. The class given is functional. The conditions noted are these: ATCC 28957, 72 h. A digest of the protocol:
as §1

In series [17] the test system is Cryptococcus gattii species complex. Nature of the series: Antifungal activity against Cryptococcus gattii ICB 181 after 72 hrs by microdilution method. The class given is functional, Cryptococcus bacillisporus. As to conditions: ICB 181, 72 h. A digest of the protocol:
as §1

Series [18] relates to Cryptococcus bacillisporus. Nature of the series: Induction of reactive oxygen species formation in Cryptococcus gattii ATCC 32608 at MIC after 0.5 to 1 hr by dichlorofluorescein diacetate probe-based fluorometric assay relative to control. The class given is functional, organism-based. A digest of the protocol:
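Endogenous ROS in C. gattii ATCC 32608 cells treated at the compound's MIC, measured fluorometrically (signal proportional to ROS accumulation); untreated cells and compound alone measured for baseline; group differences tested statistically.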

Series [19] is described as follows: Induction of reactive oxygen species formation after 0.5 to 1 hr by dichlorofluorescein diacetate probe-based fluorometric assay. The class given is physicochemical.

≈ marks a conversion by molar mass, not a printed value. Calls of active or inactive are those of the source. The rule behind the calls is not given here. Peptide text beside a SMILES is read from it. * marks the point of attachment. X1 = CCN(CC)c1ccc2cc(-n3cc(CCC(=O)*)nn3)c(=O)oc2c1; Pent4ynoyl = C#CCCC(=O)*

Take H-RAKRRMQY-NH2: the MIC (in series [1]; in series [2]; in series [3]; in series [4]; against Cryptococcus neoformans [5]; against Cryptococcus neoformans [6]) was > 230 µM each time. The MIC (in series [7]; in series [8]; in series [9]; in series [10]; with Cryptococcus neoformans [11]; in series [12]) was > 230 µM in each case. Moreover, the MIC (in series [13]; in series [14]; with Cryptococcus gattii; in series [15]; against Cryptococcus neoformans [16]; in series [17]) was > 230 µM throughout.
Regarding `OC(Cn1cncn1)(Cn1cncn1)c1ccc(F)cc1F` [FLUCONAZOLE], the MIC in [1] came out at 30 µM (≈ 9.19 µg/mL); in [2] it was 50 µM (≈ 15.3 µg/mL); in series [3] it was 50 µM (≈ 15.3 µg/mL); in series [4], 100 µM (≈ 30.6 µg/mL); in the series on Cryptococcus neoformans [5] it was 150 µM (≈ 45.9 µg/mL); against Cryptococcus neoformans [6], 20 µM (≈ 6.13 µg/mL). Also, the MIC in series [7] worked out at 100 µM (≈ 30.6 µg/mL); in series [8], 50 µM (≈ 15.3 µg/mL); in [9], 100 µM (≈ 30.6 µg/mL); in series [10], 100 µM (≈ 30.6 µg/mL); in the series on Cryptococcus neoformans [11], 30 µM (≈ 9.19 µg/mL); in [12] it was 420 µM (≈ 129 µg/mL). Moreover, the MIC was determined as 100 µM (≈ 30.6 µg/mL) in series [13]; 50 µM (≈ 15.3 µg/mL) in series [14]; 10 µM (≈ 3.06 µg/mL) against Cryptococcus gattii; 50 µM (≈ 15.3 µg/mL) in series [15]; 3 µM (≈ 0.919 µg/mL) in the series on Cryptococcus neoformans [16]; 50 µM (≈ 15.3 µg/mL) in [17].
With `CCN(CC)c1ccc2cc(-n3cc(CCC(=O)N[C@@H](CCCNC(=N)N)C(=O)N[C@@H](C)C(=O)N[C@@H](CCCCN)C(=O)N[C@@H](CCCNC(=N)N)C(=O)N[C@@H](CCCNC(=N)N)C(=O)N[C@@H](CCSC)C(=O)N[C@@H](CCC(N)=O)C(=O)N[C@@H](Cc4ccc(O)cc4)C(N)=O)nn3)c(=O)oc2c1` (X1-RAKRRMQY-NH2), the MIC was 90 µM (≈ 130 µg/mL) in series [1]; 180 µM (≈ 260 µg/mL) in series [2]; 180 µM (≈ 260 µg/mL) in series [3]; 40 µM (≈ 57.8 µg/mL) in [4]; 90 µM (≈ 130 µg/mL) with Cryptococcus neoformans [5]; 90 µM (≈ 130 µg/mL) with Cryptococcus neoformans [6]. For the same molecule, the MIC in [7] is 40 µM (≈ 57.8 µg/mL); in series [8] it was 90 µM (≈ 130 µg/mL); in series [9], 180 µM (≈ 260 µg/mL); in series [10] it was 40 µM (≈ 57.8 µg/mL); in the series on Cryptococcus neoformans [11], 90 µM (≈ 130 µg/mL); in series [12] it was 90 µM (≈ 130 µg/mL). Also, the MIC was found to be 90 µM (≈ 130 µg/mL) in series [13]; 90 µM (≈ 130 µg/mL) in [14]; 180 µM (≈ 260 µg/mL) against Cryptococcus gattii; 40 µM (≈ 57.8 µg/mL) in series [15]; 90 µM (≈ 130 µg/mL) against Cryptococcus neoformans [16]; 90 µM (≈ 130 µg/mL) in series [17]. The result in series [18] was Active. Also, in [19], the Activity result is “Not Active”.
On to `CCN(CC)c1ccc2cc(N=[N+]=[N-])c(=O)oc2c1`, for which the MIC (in series [1]; in series [2]; in series [3]; in series [4]; with Cryptococcus neoformans [5]; against Cryptococcus neoformans [6]) was > 990 µM in each case. In addition, the MIC (in series [7]; in [8]; in series [9]; in series [10]; against Cryptococcus neoformans [11]; in series [12]) was > 990 µM throughout. Moreover, the MIC (in [13]; in series [14]; with Cryptococcus gattii; in series [15]; in the series on Cryptococcus neoformans [16]; in series [17]) was > 990 µM each time.
Take `C#CCCC(=O)N[C@@H](CCCNC(=N)N)C(=O)N[C@@H](C)C(=O)N[C@@H](CCCCN)C(=O)N[C@@H](CCCNC(=N)N)C(=O)N[C@@H](CCCNC(=N)N)C(=O)N[C@@H](CCSC)C(=O)N[C@@H](CCC(N)=O)C(=O)N[C@@H](Cc1ccc(O)cc1)C(N)=O` (Pent4ynoyl-RAKRRMQY-NH2): the MIC (in [1]; in series [2]; in series [3]; in [4]; in the series on Cryptococcus neoformans [5]; against Cryptococcus neoformans [6]) was > 220 µM throughout. Also, the MIC (in series [7]; in [8]; in series [9]; in [10]; in the series with Cryptococcus neoformans [11]; in series [12]) was > 220 µM each time. The MIC (in [13]; in series [14]; in the series on Cryptococcus gattii; in [15]; against Cryptococcus neoformans [16]; in [17]) was > 220 µM in each case.
For the molecule `CCN(CC)c1ccc2cc(-n3cc(CCCO)nn3)c(=O)oc2c1`, the MIC (in series [1]; in series [2]; in series [3]; in series [4]; in the series on Cryptococcus neoformans [5]; in the series on Cryptococcus neoformans [6]) was > 750 µM each time. The MIC (in series [7]; in [8]; in series [9]; in series [10]; against Cryptococcus neoformans [11]; in series [12]) was > 750 µM in each case. Besides, the MIC (in [13]; in [14]; against Cryptococcus gattii; in series [15]; in the series with Cryptococcus neoformans [16]; in series [17]) was > 750 µM each time. In addition, the result in [18] was Active.
